Screens (PubChem)
Sampled rows, rich in hits. Any-hit rate of the full collection: about 2.5%.
NPY-Y2 antag = antagonists of human neuropeptide Y receptor Y2; NPY-Y2 expressing cells, antagonist mode; P49146; inhibition, % at 2.7 µM; 140,000 tested, 0.99% active; in the data active means inhibition above about 17%
NPY Y1 blocker = blocks the human neuropeptide Y Y1 receptor. inhibition, % at 3.6 µM. 200,000 tested, 1% active. P25929. HEK293-CNG Y1 cells, membrane potential fluorescence; NPY at EC95, then isoproterenol. AID 1040;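 active means inhibition above the campaign mean inhibition of all tested compounds plus 3 SD, cut at about 20% in these data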
Target sequence (P25929 whole entry, looked up): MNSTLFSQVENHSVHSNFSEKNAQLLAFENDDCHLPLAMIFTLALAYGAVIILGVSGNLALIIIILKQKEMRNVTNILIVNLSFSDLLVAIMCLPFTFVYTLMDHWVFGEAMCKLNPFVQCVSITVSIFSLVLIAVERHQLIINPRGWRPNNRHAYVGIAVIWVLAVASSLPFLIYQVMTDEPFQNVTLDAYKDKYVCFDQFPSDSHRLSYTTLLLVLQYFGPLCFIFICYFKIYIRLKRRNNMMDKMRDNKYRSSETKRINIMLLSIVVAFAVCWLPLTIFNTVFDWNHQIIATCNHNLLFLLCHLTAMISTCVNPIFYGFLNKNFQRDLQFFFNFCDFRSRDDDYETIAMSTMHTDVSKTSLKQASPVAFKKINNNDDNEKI
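Material: Y1- and CNG-channel-expressing HEK293 cells / Probe or stimulus: NPY 25 nM then isoproterenol 1 µM plus Ro 20-1724 25 µM / Doses: 3.6 µM single dose, DMSO 0.4% / Schedule: compound incubation 1 h at room temperature, readout 45 min post-stimulation / Signal: membrane potential fluorescence / Benchmarks: isoproterenol-only wells as full block versus NPY-plus-isoproterenol wells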
Ins promoter up = MIN6 insulin promoter up-regulation | z-score at 5 µM | 190,000 tested, 0.3% active | MIN6 insulin promoter-GFP reporter, high-content imaging; active compounds read high | AID 1625;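 active means z-score above 3 at 5 µM with at least 500 cells counted in the well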
NPY-Y1 PAM-ag = human NPY-Y1 potentiation or agonism, primary screen; activation, % at 3.6 µM; NPY-Y1 expressing cells, potentiator/agonist activation; 220,000 tested, 0.37% active; P25929; in the data active means activation above about 33%, passing the limit was not always enough;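 further: cells stimulated with NPY at EC10 then isoproterenol at EC100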
Insulin prom inh = TRM-6 insulin promoter activity inhibition; TRM-6 cells, insulin promoter-eGFP reporter, imaging; reporter expression induced with tamoxifen; inhibition, % at 2 µM; 130,000 tested, 0.9% active; AID 1273;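 active means inhibition above the mean plus 3 SD, with well images judged a real hit on visual review, cut at about 60% in these data, passing the limit was not always enough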
NPY2 pot ag = human NPY-Y2 potentiation or agonism, primary screen; AID 1359; 220,000 tested, 0.45% active; activation, % at 3.6 µM; cells expressing NPY-Y2, potentiator/agonist read-out; in the data active means activation above about 27%;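 further: cells stimulated with NPY near EC25 plus isoproterenol at EC100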
NPY1 antag ctr = human NPY-Y1 antagonism in NPY-Y2 counter-screen | shares compounds with NPY-Y2 antag | cell-based NPY-Y1 antagonism counterscreen | inhibition, % at 3.6 µM | 710 tested, 19% active | AID 1256; in the data active means inhibition above about 20%;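 further: cells challenged with NPY then isoproterenol with cAMP sensed through a CNG channel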
NPY2 antag conf = human NPY-Y2 antagonism, confirmation; AID 1257; 710 tested, 32% active; shares compounds with NPY-Y2 antag; inhibition, % at 2.8 µM; HEK293 NPY-Y2 CNG channel, membrane potential fluorescence;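 active means mean inhibition of triplicate wells above the hit cutoff set in the primary screen, cut at about 17% in these data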
Numbers stand for hits; . = inactive; / = no result shown.

SMILES | NPY-Y2 antag | NPY Y1 blocker | Ins promoter up | NPY-Y1 PAM-ag | Insulin prom inh | NPY2 pot ag | NPY1 antag ctr | NPY2 antag conf
COc1ccc(N(CC(=O)N/N=C/c2ccc(OC3CSC3)cc2)S(=O)(=O)c2ccccc2)cc1 | 21 | . | . | . | . | . | 22 | 54
COCCN1CN(S(=O)(=O)c2ccc(Cl)cc2)c2nc3ccccc3nc21 | . | . | . | . | . | . | / | /
CC(C)OP(=O)(OC(C)C)C(Nc1ccc([N+](=O)[O-])cc1)c1cccc([N+](=O)[O-])c1 (configuration not stated) | / | / | . | . | / | . | / | /
CN(C)C(=O)C(CCN1CCC(O)(c2ccc(Cl)cc2)CC1)(c1ccccc1)c1ccccc1 | 25 | . | / | . | . | . | . | 28
COc1ccc(CCNC(=O)Cn2cc(C(F)(F)F)cc(Cl)c2=O)cc1OC | . | . | . | . | . | . | / | /
CCOc1ccc(C(C(=O)NC2CCCC2)N(Cc2ccccc2)C(=O)c2nsc(Cl)c2Cl)cc1 (configuration not stated) | 25 | . | . | . | . | . | 21 | .
C=C(C)CSc1nc2c(c(=O)[nH]c(=O)n2C)n1CCC(C)C | 22 | . | . | . | / | . | . | .
CC1(C)CC(=O)C2=C(C1)C(c1cn(-c3ccccc3)nc1-c1ccccc1)C(C#N)=C(N)O2 (configuration not stated) | . | . | . | . | / | . | / | /
Cc1ccc(CNC(=O)c2cn(C3CCCCC3)c(=O)c3c2c2ccccc2n3C)o1 | 20 | . | . | . | . | . | . | .
S=C(NCCc1ccccc1)N/N=C/c1cccc(Cl)c1Cl | 26 | . | . | . | / | . | 31 | 50
COc1ccc(F)cc1C(=O)C1CCCN(C(=O)c2ocnc2C)C1 (configuration not stated) | / | . | . | . | / | . | / | /
COc1cc(S(=O)(=O)N(Cc2ccco2)C2CCCC2)ccc1-n1cnnn1 | . | . | . | . | . | . | / | /
Cc1ccc2nc3c(c(Nc4ccc5c(c4)OCCO5)c2c1)CCC3 | 22 | . | . | . | . | . | . | .
O=[N+]([O-])c1ccc(C2=Nn3c(Cn4nnc5ccccc54)nnc3SC2)cc1 | / | / | . | . | / | . | / | /
CCCCn1c(=N)n(CCOc2ccc(C)cc2)c2ccccc21 | 20 | . | . | . | . | . | . | .
O=C(Oc1ccc(Br)cc1C(=S)N1CCCC1)c1ccccc1Cl | . | . | . | . | . | . | / | /
Cc1ccc(-c2cc(C(=O)Nc3ccc4c(c3)OCCO4)c3ccccc3n2)cc1 | 27 | . | . | . | . | . | . | 39
COc1ccc(NC(=O)C2CCC(C(C)(C)C)CC2)cc1S(=O)(=O)N1CCCCC1 (configuration not stated) | 21 | . | . | . | . | . | . | .
CCN(CC)c1ccc(C2C(C(=O)OC(C)C)C(=O)CC(C)(O)C2C(=O)OC(C)C)cc1 (configuration not stated) | 19 | . | . | . | . | . | . | .
C/C(Cn1nnc([N+](=O)[O-])n1)=N\NC(=O)c1ccccc1O | / | / | . | . | / | . | / | /
COC(=O)c1c(-c2cccc(OC)c2)csc1N | . | . | / | . | / | . | / | /
O=C(O)c1cc(Cl)c2ccccc2c1O | 20 | . | / | . | . | . | 21 | .
CC(O)CN1C(=O)C(CC(=O)Nc2ccc(Cl)cc2)SC1=Nc1ccccc1 (configuration not stated) | . | . | . | . | . | . | / | /
COc1ccc(OCC(O)CN2CCN(c3ccccc3)CC2)cc1 (configuration not stated) | / | . | . | . | / | . | / | /
COc1ccc(-c2ccnc(SCC(=O)c3ccc(Br)cc3)n2)cc1 | 21 | . | . | . | . | . | 42 | 42
SMILES | NPY-Y2 antag | NPY Y1 blocker | Ins promoter up | NPY-Y1 PAM-ag | Insulin prom inh | NPY2 pot ag | NPY1 antag ctr | NPY2 antag conf
O=C(N/N=C/c1ccco1)c1ccccc1OCc1ccc(Br)cc1 | 33 | . | . | . | . | . | . | 20
CCn1nc(C(=O)OCC(=O)c2cc(C)n(Cc3cccs3)c2C)c2ccccc2c1=O | 24 | . | . | . | . | . | . | 25
O=C(Nc1cc(-c2ccccc2)[nH]n1)c1ccc(Cl)cc1 | / | / | . | . | / | . | / | /
O=C(COC(=O)/C=C/c1ccc(Cl)cc1)Nc1ccc2c(c1)OCCO2 | 17 | . | . | . | . | . | . | .
CCC1(C)Cc2c(c(=O)n(-c3ccccc3)c3ncnc(N)c23)CO1 (configuration not stated) | . | . | . | . | . | . | / | /
Cc1sc(NC(=S)NC(=O)c2ccco2)c(C#N)c1C | / | . | . | . | / | . | / | /
COc1ccc(CNCc2ccco2)cc1OCc1ccccc1 | . | . | . | . | . | . | / | /
CC1=NN(C(=O)c2ccoc2C)C(O)(C(F)(F)F)C1 (configuration not stated) | / | / | . | . | / | . | / | /
COc1ccc(-c2nnc3n2N=C(c2cccc(Br)c2)CS3)cc1OC | 19 | . | . | . | / | . | . | .
c1ccc(COc2ccc(OCCCCN3CCCCC3)cc2)cc1 | 27 | . | . | . | / | . | . | 39
Cc1ccc(-c2nc3ncccc3o2)cc1NC(=O)COc1ccccc1 | 21 | . | . | . | . | . | . | .
COc1cccc(C(=O)Nc2nnc(-c3cccs3)s2)c1 | . | . | / | . | . | . | / | /
N#C/C(=N\Nc1cccc([N+](=O)[O-])c1)C(=O)c1ccc(Br)cc1 | / | . | . | . | / | . | / | /
COc1ccc(NC(=O)c2n[nH]c(=O)c3ccccc23)cc1S(=O)(=O)N1CCCCC1 | 27 | . | . | . | / | . | . | 19
O=C(Cc1ccc(Br)cc1)OCC(=O)c1ccc2c(c1)OCCO2 | 17 | . | . | . | . | . | . | .
Nc1nonc1C(=O)NCCNCc1ccccc1OCc1ccc(F)cc1 | 17 | . | . | . | . | . | . | .
Cc1cc(C)cc(Nc2nc3c([nH]2)c(=O)n(C)c(=O)n3C)c1 | / | . | . | . | . | . | / | /
COc1cccc2sc(N(CCCN(C)C)C(=O)c3sc4ccccc4c3Cl)nc12 | 27 | . | . | . | / | . | . | .
O=C(Cc1ccc(Cl)cc1)Nc1ccc(NC(=O)c2ccccc2)cc1 | 21 | . | . | . | / | . | . | .
Cc1cccc(C)c1NC(=O)C1C2C=CC(C2)C1C(=O)NCc1ccccn1 (configuration not stated) | . | . | . | . | . | . | / | /
COc1cc(/C=N/NC(=O)c2ccc([N+](=O)[O-])cc2Cl)cc(Br)c1O | . | . | . | . | . | . | / | /
